# An excerpt weighted towards active compounds, which were near 3.2% of everything screened.
# Biofilm kill mix = mixture kills Candida albicans biofilm cells | C. albicans biofilm persisters + clotrimazole, fluorescence viability; primary screen in compound mixtures of four per well | inhibition, % at 7.6 µM | 120,000 tested, 0.02% active;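 active = inhibition above 30.3% in the primary screen of four-compound pools, then above 30% when the compound was retested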;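 note: compounds exposed to preformed 24 h biofilms for 48 h; 0% = untreated biofilm control and 100% = clotrimazole plus chlorhexidine kill blank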
#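 System: C. albicans CAF4-2 wild-type biofilms; Medium: RPMI/MOPS medium, pH 7.0; Reagent: Clotrimazole, 50 µg/mL; Times: biofilm formation 24 h, compound exposure 48 h, 37 °C; Detection: 2-h Alamar Blue fluorescence, 535/590 nm excitation/emission; Evaluation: percent inhibition of biofilm viability.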
# Hck Nef HTS = human Hck-Nef kinase inhibition; inhibition, % at 20 µM; Recombinant Hck-YEEI plus Nef, Z-Lyte FRET kinase assay; P08631; 220,000 tested, 0.68% active;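 active = Hck-Nef kinase inhibition above about 50%, limit read from the data; inactive = inhibition below that limit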;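 note: 0% = DMSO with Hck plus Nef and 100% = Hck alone without Nef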
# Mcl1-Noxa inh = disrupts binding of human Mcl-1 to Noxa peptide | Q07820 | TR-FRET Mcl-1/Noxa peptide binding, 2 h | inhibition, % at 21.7 µM | 220,000 tested, 1.5% active;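 active = compounds that cut the protein-peptide binding signal by more than 50% relative to plate controls in a single-dose test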;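 note: His-tagged Mcl-1 with rhodamine Noxa BH3 peptide and terbium anti-His antibody; 0% = Mcl-1 plus Noxa peptide wells and 100% = peptide-only wells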
# Target sequence (Q07820 whole entry, looked up): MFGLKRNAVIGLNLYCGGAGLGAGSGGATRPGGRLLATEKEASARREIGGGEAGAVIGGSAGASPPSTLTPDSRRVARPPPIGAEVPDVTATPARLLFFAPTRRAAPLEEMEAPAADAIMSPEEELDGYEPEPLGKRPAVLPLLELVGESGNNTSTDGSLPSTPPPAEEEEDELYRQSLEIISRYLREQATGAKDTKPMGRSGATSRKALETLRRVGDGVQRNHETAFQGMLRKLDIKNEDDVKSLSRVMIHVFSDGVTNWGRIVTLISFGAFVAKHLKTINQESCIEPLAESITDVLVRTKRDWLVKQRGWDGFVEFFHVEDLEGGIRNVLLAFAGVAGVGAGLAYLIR
# Mcl1 Bid PPI = Mcl-1/Bid interaction inhibition; TR-FRET Mcl-1/Bid-Dy647 peptide binding, 1536-well; inhibition, % at 21.7 µM; 220,000 tested, 0.97% active;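 active = compounds that cut the binding signal by more than half at the single screening dose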;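 note: His-tagged Mcl-1 with europium anti-His antibody binding Bid BH3 peptide; 0% = Mcl-1 plus peptide wells and 100% = peptide-only wells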
# Bim-Mcl-1 = disrupts Bim peptide binding to human Mcl-1; Q07820; AID 1009; 190,000 tested, 0.1% active; inhibition, % at 10 µM; Bead-based flow cytometry, Bim peptide-Mcl-1 binding; in the data active = inhibition above about 40%;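 note: 0% = no compound tracer wells and 100% = peptide blocker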
# 14-3-3 Bad inh = disrupts binding of bovine 14-3-3 zeta to phospho-Bad peptide; P63103; TR-FRET 14-3-3zeta/Dy647-pBad peptide displacement, 1 h; inhibition, % at 21.7 µM; 220,000 tested, 0.71% active; AID 781;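 active = inhibition above about 70%, limit read from the data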;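 note: 0% = full 14-3-3 plus peptide FRET controls and 100% = background without 14-3-3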
# Target sequence (P63103 whole entry, looked up): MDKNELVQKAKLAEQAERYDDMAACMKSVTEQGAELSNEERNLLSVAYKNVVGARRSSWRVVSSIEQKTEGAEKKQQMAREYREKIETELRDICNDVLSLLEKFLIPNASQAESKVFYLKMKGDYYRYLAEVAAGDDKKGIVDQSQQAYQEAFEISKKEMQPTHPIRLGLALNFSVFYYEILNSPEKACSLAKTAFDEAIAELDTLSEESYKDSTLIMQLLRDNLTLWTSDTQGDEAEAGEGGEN
# The depositor's hits bear a star; / = no result shown; [ ] = another dose, or the depositor's remark.
SMILES,Biofilm kill mix,Hck Nef HTS,Mcl1-Noxa inh,Mcl1 Bid PPI,Bim-Mcl-1,14-3-3 Bad inh
Cc1ccc(/C=C2\SC(N3CCCC3)=NC2=O)cc1,5.0,-0.6,7.3,-29.5,1.0,-2.5
CCN1C(=O)CC2(C[N+]3(C)CCC2CC3)C1=O (stereo not drawn),9.9,0.9,-6.7,-1.3,-3.0,-2.7
COc1ccc(C(CC(=O)N2CCN(c3ccccc3)CC2)c2c(OC)cc(OC)c3c(-c4ccccc4)cc(=O)oc23)cc1 (stereo not drawn),5.9,23.7,3.5,-48.5,/,3.5
O=C(O)c1ccccc1N/N=C/C1=C(N2CCOCC2)C(=C\c2ccccc2)/CC1,12.4,-71.8,62.8*,-41.6,/,6.5
c1ccc(-c2noc(CN3CCN(c4ccccc4)CC3)n2)cc1,/,1.3,-12.2,-43.4,0.0,2.5
CCOC(=O)c1ccc(NS(=O)(=O)N2CCCCCC2)cc1,/,-0.4,13.6,78.3*,0.0,-1.5
CC1CC(C)CN(c2ncnc3c2cnn3Cc2ccc(Cl)cc2)C1 (stereo not drawn),/,3.0,64.0*,13.5,-4.0,-1.2
CC1=[N+](C)N(c2ccccc2)C(=O)C1N=C/C=C/c1ccccc1 (stereo not drawn),23.2,12.9,8.3,-29.0,/,-6.9
C/C(N)=C(/C#N)C(=O)CSc1nc2cc(Cl)ccc2s1,/,-0.4,53.1*,-13.0,-2.0,-2.1
Oc1cc(-n2cccn2)c(O)cc1-n1cccn1,18.2,-148.3,69.8*,-241.2,/,3.2
CN(C(=S)NC(=O)Cc1ccccc1)c1ccccc1,9.6,19.9,-2.2,-9.1,-1.0,-7.8
CC(C)(C)N=C1NN=C(c2ccc(Cl)cc2)CS1,14.8,10.9,4.8,-33.3,/,-1.2
CC(CCc1ccccc1)NC(=O)c1nnc(Cc2ccc(Cl)cc2)o1 (stereo not drawn),/,14.9,11.6,-8.7,3.0,-3.1
CN=C1SC(C(=O)Nc2ccccc2Cl)CC(=O)N1c1ccc(OC(F)(F)Cl)cc1 (stereo not drawn),1.9,3.6,6.5,-55.9,-2.0,-3.5
CC1(C)CC(=O)C(C2(O)C(=O)N(Cc3ccccc3)c3ccccc32)CO1 (stereo not drawn),/,7.6,-14.3,-23.1,0.0,11.6
COc1cccc(OC)c1C(=O)N1CCN(Cc2ccncc2)CC1,/,0.4,2.3,71.1*,-6.0,46.0
COc1ccc(-c2n[nH]c(=S)n2-c2ccc3c(c2)OCCO3)cc1,15.7,1.7,45.2,-51.6,-3.0,-4.2
CC1(C)Cc2ccccc2C(Nn2cnnc2)=N1,/,2.0,-17.8,-15.0,3.0,2.0
CC(C)N1C(=O)C(O)(C2COC(C)(C)CC2=O)c2ccccc21 (stereo not drawn),13.2,16.3,36.4,38.7,-1.0,70.7*
COC(=O)CSc1nc(-c2ccc(C)cc2)c2c(c1C#N)CCCC2,/,-3.6,-17.2,61.5*,-6.0,1.9
O=[N+]([O-])c1ccc(-c2cn(-c3ccc(Cl)cc3)c(=S)[nH]2)cc1,16.5,4.2,90.5*,68.2*,13.0,25.6
O=C(O)[C@H](Cc1ccccc1)NC(=O)N1CCN(c2ccc(F)cc2)CC1,29.9,-10.7,8.1,-79.2,/,-6.3
CCOc1cc(/C=N/Nc2nc(-c3cccs3)c(NC(C)=O)s2)ccc1O,24.7,28.8,101.4*,-81.5,/,2.4
Cc1nn(-c2ccccc2[N+](=O)[O-])c(=O)c2ccccc12,12.4,11.5,2.5,2.3,0.0,-2.4
Cc1cccn2c(=O)c3cc(C(=O)NCC4CCCO4)n(C)c3nc12 (stereo not drawn),/,29.9,/,/,/,/
SMILES,Biofilm kill mix,Hck Nef HTS,Mcl1-Noxa inh,Mcl1 Bid PPI,Bim-Mcl-1,14-3-3 Bad inh
CN(C)c1ccc(Sc2nnc(NC(=O)Nc3ccc(Cl)cc3Cl)s2)cc1,2.4,6.1,89.0*,18.2,-6.0,16.2
Cc1nc2c(c(N3CCOCC3)n1)OCC(=O)N2,/,-2.8,-6.7,-19.5,0.0,73.7*
O=C(NCc1ccc(F)cc1)c1c2c(nc3ccccc13)CCC2,2.9,28.0,76.9*,-55.5,-2.0,11.5
Cn1cc(CN2C[C@]3(C)C[C@H]2CC(C)(C)C3)c(-c2ccc3c(c2)OCCO3)n1,12.4,0.0,11.2,-19.6,50.0*,-5.3
Cc1nnc(SCC(=O)Nc2ccccc2)[nH]c1=O,/,-1.1,10.2,-24.2,0.0,3.6
C=CCn1cc(C(=O)NCc2ccco2)c(=O)c2cc(S(=O)(=O)N3CCCCCC3)ccc21,/,3.3,1.2,91.4*,-1.0,-10.7
COCCn1nnnc1C(c1cccs1)N1CCCC(C)C1 (stereo not drawn),-0.6,17.1,18.5,-5.0,5.0,10.0
COc1cc(/C=N/NC(=O)c2cccc([N+](=O)[O-])c2)cc(OC)c1O,15.5,11.3,67.5*,-30.5,-6.0,7.6
NS(=O)(=O)c1ccc(NS(=O)(=O)c2ccc(NC(=O)c3ccc(-c4ccccc4)cc3)cc2)cc1,/,8.5,26.7,54.1*,1.0,-4.8
CCc1ccc(S(=O)(=O)/N=C2\C=CC(=O)c3ccccc32)cc1,20.3,38.1,86.6*,-12.4,1.0,-3.0
CCOC(=O)c1c(C)[nH]c2cc(Br)c(O)cc12,14.4,6.1,21.5,-25.7,-2.0,-9.6
CCc1ccc(S(=O)(=O)/N=C2/C=C(Sc3ncn[nH]3)C(=O)c3ccccc32)cc1,13.9,-2.6,101.4*,39.7,1.0,84.1*[fluorescence artefact?]
Cc1cccc(C(=O)OCC(=O)NCCCc2ccccc2)c1,1.7,25.5,2.5,-23.4,-1.0,-2.1
Cc1cc(-c2nn(-c3ccccc3)cc2/C=C2\SC(N)=NC2=O)ccc1OC(C)C,27.9,-0.5,-2.7,0.0,94.0*,-5.4
O=C(O)c1cccc(N2C(=O)/C(=C/c3ccc([N+](=O)[O-])cc3)C=C2c2ccccc2)c1,19.9,22.9,52.9*,-2.9,-5.0,21.7
Cc1ccc(S(=O)(=O)CCC(=O)OCC(=O)Nc2ncc(Cl)cc2Cl)cc1,/,0.6,8.4,87.3*,-1.0,-7.5
CC(C)Cn1c(N)c(C(=O)COC(=O)c2cc(-c3ccccc3)nc3ccccc23)c(=O)n(C)c1=O,3.1,-3.4,7.1,10.2,-1.0,-3.5
COc1ccc(S(=O)(=O)N2CCOC2CNC(=O)C(=O)NCc2cccnc2)cc1C (stereo not drawn),12.9,22.1,-9.5,-11.6,/,0.2
CCc1ccccc1NC(=O)N[C@H](C(=O)O)C(C)CC (stereo partly drawn),/,0.9,-2.9,-15.3,-5.0,8.8
CN(C)CC(O)COc1cc2ccccc2cc1C(=O)N1CCCCC1 (stereo not drawn),/,2.2,14.6,-22.2,-5.0,-1.3
C(#Cc1ccccc1)C[N+]1(CC#Cc2cccc3ccccc23)CCOCC1,44.8*,24.6,32.9,10.8,-2.0,6.3
Nc1c(C(=O)NCc2ccco2)sc2nc3c(cc12)C(=O)CCC3,/,7.6,87.8*,-44.6,11.0,10.1
Cc1cccc(NC2=Nc3ccccc3N3C2=Nc2c(c(C)nn2-c2ccccc2)C3c2ccc(O)c(O)c2)c1 (stereo not drawn),/,-0.3,63.1*,-29.1,4.0,18.1
CCOC(=O)c1cc2ccc(OC(=O)c3ccco3)cc2oc1=O,/,136.2*,-64.8,44.0,-1.0,19.0

# Screening results deposited in PubChem BioAssay by several laboratories.
